Experimental data published in ChEMBL document CHEMBL1126988, “Quinolone antibacterials containing the new 7-[3-(1-aminoethyl)-1- pyrrolidinyl] side chain: the effects of the 1-aminoethyl moiety and its stereochemical configurations on potency and in vivo efficacy” (J Med Chem, 1993).
In brackets after ≈: the same amount, converted by molar mass.

Key:
Streptococcus pyogenes [1] = test: Compounds were evaluated in vivo for antibacterial activity for mouse protection against Streptococcus pyogenes C 203 after oral administration; type: functional; details: Streptococcus pyogenes, C 203, po; read-out: PD50
Staphylococcus aureus [2] = test: Minimum inhibitory concentration was evaluated in vitro against Staphylococcus aureus H 228; type: functional; details: Staphylococcus aureus; read-out: MIC
Procedure, shortened: (§1)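 Standard microtitration broth assay against a panel of 10 Gram-positive and Gram-negative organisms. MIC read in µg/mL and averaged over multiple experiments.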

Enterococcus faecalis = test: Minimum inhibitory concentration was evaluated in vitro against Enterococcus faecalis MGH-2; type: functional; details: Enterococcus faecalis; read-out: MIC; procedure, shortened: as §1
Providencia rettgeri = test: Minimum inhibitory concentration was evaluated in vitro against Providencia rettgeri M1771; type: functional; details: Providencia rettgeri; read-out: MIC; procedure, shortened: as §1
[3] = Clonogenic cytotoxicity against hamster V-79 cells; type: functional, Cricetulus griseus, V79
Procedure, shortened: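 Chinese hamster V-79 cells grown overnight, then drug-treated for 3 h at 37 °C. Medium is replaced with fresh medium and cells are incubated 5 days to allow colony formation. IC50 (µg/mL) is the concentration inhibiting colony formation by 50% relative to control.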

Escherichia coli [4] = test: Antibacterial activity in vitro against Escherichia coli Vogel; type: functional; details: Escherichia coli; read-out: MIC; procedure, shortened: as §1
Streptococcus pyogenes [5] = test: Antibacterial activity measured as mouse protection against Streptococcus pyogenes C 203 after subcutaneous administration; type: functional; details: Streptococcus pyogenes, C 203, sc; read-out: PD50
Klebsiella pneumoniae = test: Minimum inhibitory concentration was evaluated in vitro against Klebsiella pneumoniae MGH2; type: functional; details: Klebsiella pneumoniae; read-out: MIC; procedure, shortened: as §1
Streptococcus pneumoniae = test: Minimum inhibitory concentration was evaluated in vitro against Streptococcus pneumoniae SV-1; type: functional; details: Streptococcus pneumoniae; read-out: MIC; procedure, shortened: as §1
Escherichia coli [6] = test: Antibacterial activity against Escherichia coli Vogel after subcutaneous administration in mouse; type: functional; details: Escherichia coli, sc; read-out: PD50
Escherichia coli [7] = test: Antibacterial activity against Escherichia coli Vogel after oral administration in mouse; type: functional; details: Escherichia coli, po; read-out: PD50
Streptococcus pyogenes [8] = test: Minimum inhibitory concentration was evaluated in vitro against Streptococcus pyogenes C 203; type: functional; details: Streptococcus pyogenes; read-out: MIC; procedure, shortened: as §1
Pseudomonas aeruginosa = test: Minimum inhibitory concentration was evaluated in vitro against Pseudomonas aeruginosa UI-18; type: functional; details: Pseudomonas aeruginosa; read-out: MIC; procedure, shortened: as §1
Staphylococcus aureus [9] = test: Minimum inhibitory concentration was evaluated in vitro against Staphylococcus aureus UC 76; type: functional; details: Staphylococcus aureus; read-out: MIC; procedure, shortened: as §1
Enterobacter cloacae = test: Minimum inhibitory concentration in vitro against Enterobacter cloacae MA 2646; type: functional; details: Enterobacter cloacae; read-out: MIC
Mus musculus = species: Mus musculus; test: Compounds were evaluated for phototoxicity no-effect dose in mouse; type: functional
Procedure, shortened: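 Depilated female CD-1 mice, five per dose plus controls. Animals are dosed orally and then exposed daily to UV-A (320–400 nm) for 3 h, for up to 4 days or until a definite positive response. Redness or erythema relative to controls, read 24 h after irradiation, counts as positive. Reported as the highest dose with no effect (mg/kg).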

SMILES | ED50 (Streptococcus pyogenes [1]) | MIC (Staphylococcus aureus [2]) | MIC (Enterococcus faecalis) | MIC (Providencia rettgeri) | Cytotoxicity [3] | MIC (Escherichia coli [4]) | ED50 (Streptococcus pyogenes [5]) | MIC (Klebsiella pneumoniae) | MIC (Streptococcus pneumoniae) | ED50 (Escherichia coli [6]) | ED50 (Escherichia coli [7]) | MIC (Streptococcus pyogenes [8]) | MIC (Pseudomonas aeruginosa) | MIC (Staphylococcus aureus [9]) | MIC (Enterobacter cloacae) | Dose (Mus musculus)
CCn1cc(C(=O)O)c(=O)c2cc(F)c(N3CCC(C(C)N)C3)c(OC)c21 (racemic) | 3 mg/kg | 0.006 µg/mL (≈ 0.0159 µM) | 0.006 µg/mL (≈ 0.0159 µM) | 0.1 µg/mL (≈ 0.265 µM) | 19 µg/mL | 0.05 µg/mL (≈ 0.132 µM) | 0.2 mg/kg | 0.1 µg/mL (≈ 0.265 µM) | 0.003 µg/mL (≈ 0.00795 µM) | 3 mg/kg | 9 mg/kg | 0.003 µg/mL (≈ 0.00795 µM) | 0.8 µg/mL (≈ 2.12 µM) | 0.003 µg/mL (≈ 0.00795 µM) | 0.1 µg/mL (≈ 0.265 µM) | –
CCN[C@H](C)[C@H]1CCN(c2c(F)c(N)c3c(=O)c(C(=O)O)cn(C4CC4)c3c2F)C1 (racemic) | 0.3 mg/kg | 0.003 µg/mL (≈ 0.00714 µM) | 0.013 µg/mL (≈ 0.0309 µM) | 0.1 µg/mL (≈ 0.238 µM) | 42 µg/mL | 0.025 µg/mL (≈ 0.0595 µM) | 0.3 mg/kg | 0.05 µg/mL (≈ 0.119 µM) | 0.003 µg/mL (≈ 0.00714 µM) | 1 mg/kg | 2 mg/kg | 0.003 µg/mL (≈ 0.00714 µM) | 0.8 µg/mL (≈ 1.9 µM) | 0.003 µg/mL (≈ 0.00714 µM) | 0.025 µg/mL (≈ 0.0595 µM) | –
CCN[C@H](C)[C@@H]1CCN(c2c(F)c(N)c3c(=O)c(C(=O)O)cn(C4CC4)c3c2F)C1 | 1 mg/kg | 0.006 µg/mL (≈ 0.0143 µM) | 0.025 µg/mL (≈ 0.0595 µM) | 0.2 µg/mL (≈ 0.476 µM) | 15 µg/mL | 0.05 µg/mL (≈ 0.119 µM) | 0.5 mg/kg | 0.1 µg/mL (≈ 0.238 µM) | 0.003 µg/mL (≈ 0.00714 µM) | – | – | 0.003 µg/mL (≈ 0.00714 µM) | 1.6 µg/mL (≈ 3.81 µM) | 0.003 µg/mL (≈ 0.00714 µM) | 0.1 µg/mL (≈ 0.238 µM) | –
CNC(C)C1CCN(c2cc3c(c(N)c2F)c(=O)c(C(=O)O)cn3C2CC2)C1 (racemic) | 8 mg/kg | 0.05 µg/mL (≈ 0.129 µM) | 0.025 µg/mL (≈ 0.0644 µM) | 0.4 µg/mL (≈ 1.03 µM) | 290 µg/mL | 0.1 µg/mL (≈ 0.257 µM) | 1 mg/kg | 0.2 µg/mL (≈ 0.515 µM) | 0.013 µg/mL (≈ 0.0335 µM) | – | – | 0.025 µg/mL (≈ 0.0644 µM) | 1.6 µg/mL (≈ 4.12 µM) | 0.006 µg/mL (≈ 0.0154 µM) | 0.1 µg/mL (≈ 0.257 µM) | >100 mg/kg
CCn1cc(C(=O)O)c(=O)c2cc(F)c(N3CCC(CN)C3)c(F)c21 (stereo not drawn) | 100 mg/kg | 0.1 µg/mL (≈ 0.285 µM) | 0.1 µg/mL (≈ 0.285 µM) | 0.4 µg/mL (≈ 1.14 µM) | – | 0.1 µg/mL (≈ 0.285 µM) | 5 mg/kg | 0.4 µg/mL (≈ 1.14 µM) | 0.1 µg/mL (≈ 0.285 µM) | 1 mg/kg | 90 mg/kg | 0.05 µg/mL (≈ 0.142 µM) | 0.4 µg/mL (≈ 1.14 µM) | 0.1 µg/mL (≈ 0.285 µM) | 0.2 µg/mL (≈ 0.569 µM) | –
CCNCC1CCN(c2nc3c(cc2F)c(=O)c(C(=O)O)cn3C2CC2)C1 (stereo not drawn) | 17 mg/kg | 0.1 µg/mL (≈ 0.267 µM) | 0.1 µg/mL (≈ 0.267 µM) | 0.8 µg/mL (≈ 2.14 µM) | – | 0.1 µg/mL (≈ 0.267 µM) | 8 mg/kg | 0.2 µg/mL (≈ 0.534 µM) | 0.1 µg/mL (≈ 0.267 µM) | 1 mg/kg | 7 mg/kg | 0.2 µg/mL (≈ 0.534 µM) | 0.8 µg/mL (≈ 2.14 µM) | 0.05 µg/mL (≈ 0.134 µM) | 0.2 µg/mL (≈ 0.534 µM) | –
CCNCC1CCN(c2cc3c(c(N)c2F)c(=O)c(C(=O)O)cn3C2CC2)C1 (stereo not drawn) | > 100 mg/kg | 0.2 µg/mL (≈ 0.515 µM) | 0.05 µg/mL (≈ 0.129 µM) | 0.8 µg/mL (≈ 2.06 µM) | – | 0.1 µg/mL (≈ 0.257 µM) | 11 mg/kg | 0.4 µg/mL (≈ 1.03 µM) | 0.05 µg/mL (≈ 0.129 µM) | 3 mg/kg | 90 mg/kg | 0.1 µg/mL (≈ 0.257 µM) | 1.6 µg/mL (≈ 4.12 µM) | 0.025 µg/mL (≈ 0.0644 µM) | 0.1 µg/mL (≈ 0.257 µM) | –
CNCC1CCN(c2cc3c(cc2F)c(=O)c(C(=O)O)cn3C2CC2)C1 (stereo not drawn) | > 50 mg/kg | 0.2 µg/mL (≈ 0.556 µM) | 0.1 µg/mL (≈ 0.278 µM) | 0.4 µg/mL (≈ 1.11 µM) | – | 0.1 µg/mL (≈ 0.278 µM) | 5 mg/kg | 0.2 µg/mL (≈ 0.556 µM) | 0.05 µg/mL (≈ 0.139 µM) | 2 mg/kg | 35 mg/kg | 0.05 µg/mL (≈ 0.139 µM) | 0.8 µg/mL (≈ 2.23 µM) | 0.025 µg/mL (≈ 0.0696 µM) | 0.2 µg/mL (≈ 0.556 µM) | –
